# Measured values reported in ChEMBL document CHEMBL5724801, “EUbOPEN Chemogenomics Library - Multiplex” (2024).
# “And” between values parts separate entries of the source, which are not always exact repeats. Identical values can stand only once.
# Test system: HEK-293T
# Assay: Multiplex assay against HEK293T
# Format: toxicity, cell-based
# Settings: human
# How it was run: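 Hoechst33342, BioTracker Green Microtubule Cytoskeleton Dye, MitoTracker Red and Annexin V Alexa Fluor 680 were added to live cells at seeding, and imaging on a CQ1 microscope at 37°C and 5% CO2 followed compound addition. Gating by CellPathfinder machine learning separated cells into Hoechst high-intensity objects or normal cells, then normal cells into healthy, pyknosed or fragmented nuclei, then pyknosed cells into mitotic or apoptotic. Per cents of healthy-nucleus cells are reported for the tubulin, mitochondrial-mass and membrane-permeability phenotypes.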
# [1] = 12 h, 1 µM, compound concentration 1 uM
# [2] = 12 h, 10 µM, compound concentration 10 uM
# [3] = 24 h, 1 µM, compound concentration 1 uM
# [4] = 24 h, 10 µM, compound concentration 10 uM
# [5] = 48 h, 1 µM, compound concentration 1 uM
# [6] = 48 h, 10 µM, compound concentration 10 uM
compound,measurement,setting,value
c1cc(OCCCN2CCCCC2)ccc1CN1CCCCC1 [JNJ-5207852],Population Apoptotic (%),[1],36% and 47%
same,Population Fragmented Nuclei (%),[1],6% and 10%
same,Population Healthy Nuclei (%),[1],84% and 75%
same,Population Hoechst High Intensity Objects (%),[1],5%
same,Population Membrane Permeable-Phenotype (%),[1],0%
same,Population Mitochondria Different-Phenotype (%),[1],36% and 53%
same,Population Mitotic Cells (%),[1],63% and 52%
same,Population Normal (%),[1],94%
same,Population Pyknosed Nuclei (%),[1],8% and 13%
same,Population Tubulin-Different-Phenotype (%),[1],21% and 17%
same,Total Cell Count,[1],577 and 310
same,Population Apoptotic (%),[2],40% and 66%
same,Population Fragmented Nuclei (%),[2],7%
same,Population Healthy Nuclei (%),[2],75% and 67%
same,Population Hoechst High Intensity Objects (%),[2],7% and 11%
same,Population Membrane Permeable-Phenotype (%),[2],0% and 1%
same,Population Mitochondria Different-Phenotype (%),[2],63% and 69%
same,Population Mitotic Cells (%),[2],59% and 33%
same,Population Normal (%),[2],92% and 88%
same,Population Pyknosed Nuclei (%),[2],17% and 24%
same,Population Tubulin-Different-Phenotype (%),[2],52% and 41%
same,Total Cell Count,[2],328 and 259
same,Population Apoptotic (%),[3],25% and 41%
same,Population Fragmented Nuclei (%),[3],6% and 11%
same,Population Healthy Nuclei (%),[3],82% and 79%
same,Population Hoechst High Intensity Objects (%),[3],5% and 3%
same,Population Membrane Permeable-Phenotype (%),[3],1% and 0%
same,Population Mitochondria Different-Phenotype (%),[3],20% and 30%
same,Population Mitotic Cells (%),[3],74% and 58%
same,Population Normal (%),[3],94% and 96%
same,Population Pyknosed Nuclei (%),[3],11% and 9%
same,Population Tubulin-Different-Phenotype (%),[3],15% and 12%
same,Total Cell Count,[3],710 and 447
same,Population Apoptotic (%),[4],47% and 65%
same,Population Fragmented Nuclei (%),[4],9% and 8%
same,Population Healthy Nuclei (%),[4],77% and 79%
same,Population Hoechst High Intensity Objects (%),[4],6% and 5%
same,Population Membrane Permeable-Phenotype (%),[4],1% and 2%
same,Population Mitochondria Different-Phenotype (%),[4],47% and 50%
same,Population Mitotic Cells (%),[4],52% and 34%
same,Population Normal (%),[4],93% and 94%
same,Population Pyknosed Nuclei (%),[4],13% and 11%
same,Population Tubulin-Different-Phenotype (%),[4],44% and 35%
same,Total Cell Count,[4],414 and 322
same,Population Apoptotic (%),[5],17% and 23%
same,Population Fragmented Nuclei (%),[5],14% and 11%
same,Population Healthy Nuclei (%),[5],80% and 83%
same,Population Hoechst High Intensity Objects (%),[5],2% and 1%
same,Population Membrane Permeable-Phenotype (%),[5],1%
same,Population Mitochondria Different-Phenotype (%),[5],12% and 17%
same,Population Mitotic Cells (%),[5],82% and 76%
same,Population Normal (%),[5],97% and 98%
same,Population Pyknosed Nuclei (%),[5],5% and 4%
same,Population Tubulin-Different-Phenotype (%),[5],11% and 9%
same,Total Cell Count,[5],1128 and 746
same,Population Apoptotic (%),[6],34% and 52%
same,Population Fragmented Nuclei (%),[6],13%
same,Population Healthy Nuclei (%),[6],77% and 75%
same,Population Hoechst High Intensity Objects (%),[6],8% and 9%
same,Population Membrane Permeable-Phenotype (%),[6],1%
same,Population Mitochondria Different-Phenotype (%),[6],29% and 38%
same,Population Mitotic Cells (%),[6],65% and 47%
same,Population Normal (%),[6],91% and 90%
same,Population Pyknosed Nuclei (%),[6],8% and 10%
same,Population Tubulin-Different-Phenotype (%),[6],28% and 30%
same,Total Cell Count,[6],619 and 424
NCCc1cn(S(=O)(=O)c2c(Cl)nc3sccn23)c2ccccc12.O=C(O)C(=O)O,Population Apoptotic (%),[1],37% and 52%
same,Population Fragmented Nuclei (%),[1],5% and 8%
same,Population Healthy Nuclei (%),[1],83% and 78%
same,Population Hoechst High Intensity Objects (%),[1],7% and 8%
same,Population Membrane Permeable-Phenotype (%),[1],0%
same,Population Mitochondria Different-Phenotype (%),[1],53% and 66%
same,Population Mitotic Cells (%),[1],62% and 47%
same,Population Normal (%),[1],92% and 91%
same,Population Pyknosed Nuclei (%),[1],11% and 13%
same,Population Tubulin-Different-Phenotype (%),[1],40% and 34%
same,Total Cell Count,[1],446 and 316
same,Population Apoptotic (%),[2],63% and 64%
same,Population Fragmented Nuclei (%),[2],8%
same,Population Healthy Nuclei (%),[2],49% and 67%
same,Population Hoechst High Intensity Objects (%),[2],22% and 25%
same,Population Membrane Permeable-Phenotype (%),[2],0%
same,Population Mitochondria Different-Phenotype (%),[2],96% and 97%
same,Population Mitotic Cells (%),[2],36% and 35%
same,Population Normal (%),[2],77% and 74%
same,Population Pyknosed Nuclei (%),[2],42% and 23%
same,Population Tubulin-Different-Phenotype (%),[2],88% and 82%
same,Total Cell Count,[2],292 and 209
same,Population Apoptotic (%),[3],33% and 41%
same,Population Fragmented Nuclei (%),[3],9% and 12%
same,Population Healthy Nuclei (%),[3],79% and 78%
same,Population Hoechst High Intensity Objects (%),[3],6% and 4%
same,Population Membrane Permeable-Phenotype (%),[3],1%
same,Population Mitochondria Different-Phenotype (%),[3],28% and 46%
same,Population Mitotic Cells (%),[3],66% and 58%
same,Population Normal (%),[3],93% and 95%
same,Population Pyknosed Nuclei (%),[3],11% and 8%
same,Population Tubulin-Different-Phenotype (%),[3],26% and 19%
same,Total Cell Count,[3],585 and 438
same,Population Apoptotic (%),[4],74% and 75%
same,Population Fragmented Nuclei (%),[4],14%
same,Population Healthy Nuclei (%),[4],37% and 62%
same,Population Hoechst High Intensity Objects (%),[4],34%
same,Population Membrane Permeable-Phenotype (%),[4],2%
same,Population Mitochondria Different-Phenotype (%),[4],83% and 95%
same,Population Mitotic Cells (%),[4],25% and 24%
same,Population Normal (%),[4],65%
same,Population Pyknosed Nuclei (%),[4],48% and 22%
same,Population Tubulin-Different-Phenotype (%),[4],44% and 76%
same,Total Cell Count,[4],310 and 195
same,Population Apoptotic (%),[5],23% and 47%
same,Population Fragmented Nuclei (%),[5],16% and 12%
same,Population Healthy Nuclei (%),[5],77% and 82%
same,Population Hoechst High Intensity Objects (%),[5],3% and 5%
same,Population Membrane Permeable-Phenotype (%),[5],0% and 1%
same,Population Mitochondria Different-Phenotype (%),[5],22% and 23%
same,Population Mitotic Cells (%),[5],76% and 52%
same,Population Normal (%),[5],96% and 94%
same,Population Pyknosed Nuclei (%),[5],6% and 5%
same,Population Tubulin-Different-Phenotype (%),[5],19% and 14%
same,Total Cell Count,[5],972 and 678
same,Population Apoptotic (%),[6],53% and 78%
same,Population Fragmented Nuclei (%),[6],27% and 19%
same,Population Healthy Nuclei (%),[6],24% and 47%
same,Population Hoechst High Intensity Objects (%),[6],62% and 47%
same,Population Membrane Permeable-Phenotype (%),[6],11% and 1%
same,Population Mitochondria Different-Phenotype (%),[6],74% and 75%
same,Population Mitotic Cells (%),[6],46% and 21%
same,Population Normal (%),[6],37% and 52%
same,Population Pyknosed Nuclei (%),[6],47% and 33%
same,Population Tubulin-Different-Phenotype (%),[6],55% and 52%
same,Total Cell Count,[6],294 and 212
